Measured values pooled from the literature.
Lines come from different studies, so protocols differ.
Observed: microbial growth

Structure (SMILES) | organism | assay | test system | setting | MIC
CC1(C)S[C@@H]2[C@H](NC(=O)[C@H](N)c3ccccc3)C(=O)N2[C@H]1C(=O)O | Salmonella enterica | – | – | 20 h, pH 7 | 1 µg/mL
Oc1ccc(-c2nc(-c3ccc(Oc4ccc(C(F)(F)F)cc4)cc3)no2)cc1 | Bacillus cereus | broth dilution | ATCC13061 | – | 2 µg/mL
CS(=O)(=O)c1ccc([C@@H](O)[C@@H](CF)NC(=O)C(Cl)Cl)cc1 | Salmonella enterica | – | F98, TYPHIMURIUM | 20 h, pH 5.5 | 4 µg/mL
O=C1NC(=S)N/C1=C\c1ccc(-c2ccc(N(c3ccccc3)c3ccccc3)cc2)c2ccccc12 | Bacillus cereus | broth dilution | ATCC10876 | – | > 1000 µg/mL
Cc1cc(NS(=O)(=O)c2ccc(N)cc2)no1 | Salmonella enterica | – | – | 20 h, pH 7.2 | 64 µg/mL
COc1cc(-c2cc(=O)c3c(O)cc(O)cc3o2)ccc1O | Helicobacter pylori | broth dilution | – | – | 3.9 µg/mL
O=C(O)c1cn(C2CC2)c2cc(N3CCNCC3)c(F)cc2c1=O | Bacillus cereus | broth dilution | ATCC10876 | – | 0.12 µg/mL
O=C(Nc1ncc([N+](=O)[O-])s1)c1ccncc1 | Helicobacter pylori | broth dilution | 26695 | 27 h | 16 µM
C[C@@H](O)[C@H]1C(=O)N2C(C(=O)O)=C(S[C@@H]3CN[C@H](C(=O)N(C)C)C3)[C@H](C)[C@H]12 | Salmonella enterica | broth dilution | ENTERITIDIS | clinical isolate | ≤ 0.5 µg/mL
O=C(O)CN1C(=O)/C(=C/c2ccc(-c3ccc(N(c4ccccc4)c4ccccc4)cc3)cc2)NC1=S | Bacillus cereus | broth dilution | ATCC10876 | – | 125 µg/mL
CO/N=C(\C(=O)N[C@@H]1C(=O)N2C(C(=O)O)=C(CSC(=O)c3ccco3)CS[C@H]12)c1csc(N)n1 | Salmonella enterica | – | – | 20 h, pH 7.2 | 1 µg/mL
O=C(O)CN1C(=O)/C(=C/c2c3ccccc3c(-c3ccc(N(c4ccccc4)c4ccccc4)cc3)c3ccccc23)NC1=S | Bacillus cereus | broth dilution | ATCC10876 | – | > 1000 µg/mL
C=C[C@@]1(C)C=C2CC[C@@H]3[C@](C)(CCC[C@@]3(C)C(=O)O)[C@H]2CC1 | Helicobacter pylori | broth dilution | – | – | 31.2 µg/mL
O=C1NC(=S)S/C1=C\c1ccc(-c2ccc(N(c3ccccc3)c3ccccc3)cc2)cc1 | Bacillus cereus | broth dilution | ATCC10876 | – | 1000 µg/mL
O=C(Nc1ncc([N+](=O)[O-])s1)c1cccnc1F | Helicobacter pylori | broth dilution | 26695 | 27 h | 3.7 µM
